Source: publication PMC7187372 (Journal of Clinical Pharmacology, 2019)

Columns and labels:
[1] = Population pharmacokinetic analysis; format: in vivo, human
Summary of the method: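 Single-dose intensive plasma sampling to 120 h (B1371001) or 24 h (B1371002), sparse in B1371003; multiple-dose intensive in all. HPLC–MS/MS assay, LLOQ 0.200 ng/mL. SAEM/IMP estimation; proportional residual error on log concentrations; missing covariates imputed as population median.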

[2] = Healthy volunteer population PK model; format: in vivo, human
Summary of the method: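 Model built from noncancer subjects in studies B1371010 and B1371014 (n = 49; 1937 plasma concentrations). Structure: 2-compartment, first-order absorption and elimination, allometric body-weight scaling. Estimation by FOCEI. Food entered empirically as a linear covariate on ka. Residual error was proportional across all subjects. Intersubject variability is reported as CV (%).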

[3] = Simulation of steady-state exposure; set-up: species or system human
Ketoconazole = format: in vivo, human; details: glasdegib 200-mg single dose, ketoconazole 400 mg daily, healthy subjects
[4] = cited from earlier work
[5] = cited from earlier work; remark: listed apart in the source
[6] = cited from earlier work; remark: listed apart in the source
[7] = cited from earlier work; remark: listed apart in the source
[8] = healthy subjects; cited from earlier work
[9] = cited from earlier work; remark: listed apart in the source
[10] = test system: Hedgehog pathway marker glioma‐associated oncogene homolog 1 (GLI1); details: plasma exposures at doses ≥100 mg QD; cited from earlier work
[11] = higher; cited from earlier work
[12] = bootstrap median, 1000 resampled data sets
[13] = healthy volunteer model vs final model, higher
[14] = healthy volunteer model, n = 49, FOCEI
[15] = glasdegib 200-mg single dose, ketoconazole 400 mg daily, healthy subjects

## CN1CC[C@@H](NC(=O)Nc2ccc(C#N)cc2)C[C@@H]1c1nc2ccccc2[nH]1 [glasdegib, Glasdegib]
[1]; bootstrap median
  Residual error, proportional error, Hematologic: 65.7%
  Residual error, proportional error, Solid tumors: 59.3%
[1]; [12]
  CL/F: 6.23 L/h
  Q/F: 1.58 L/h
  Vc/F: 3.52 L
  Vp/F: 296.04 L
  ka: 0.06 hour^–1
  θBPBL: –0.004
  θCYPmod: –0.18
  θCYPstrong: –0.31
  θWNCL: 0.41
  θsolid on Q/F: –0.69
  θsolid on Vp/F: –0.81
[1]; covariate analysis
  Effect of age, sex, race and hepatic function on glasdegib PK parameters: not found to be significant covariates
[1]; final model estimate
  Residual error, proportional error, Hematologic: 65.8%
  Residual error, proportional error, Solid tumors: 59.5%
[1]; from population median 38.2%, CL/F decreases as blasts increase
  Change in CL/F per 1% change in baseline percentage bone marrow blasts: 0.4%
[2]; healthy volunteer model
  Intersubject variability CL/F: 19.6% (5.8%)
  Intersubject variability Vc/F: 11.0% (52.0%)
  Intersubject variability ka: 53.4% (10.6%)
[2]; [13]
  CL/F in healthy subjects relative to patients with cancer: > 1.6 fold
  ka in healthy subjects relative to patients with cancer: over 13 fold
[2]; healthy volunteer model, all subjects
  Residual error, proportional error: 58.6%
[2]; [14]
  CL/F: 10.1 (4.1%) L/h
  Q/F: 1.92 (11.4%) L/h
  Vc/F: 112 (4.1%) L
  Vp/F: 53.5 (6.9%) L
  ka: 0.79 (8.9%) hour^–1
[2]; healthy volunteer model, FIXED
  Intersubject variability Q/F: 3.2% FIXED
  Intersubject variability Vp/F: 3.2% FIXED
[3]; 10th percentile baseline body weight vs 70 kg
  Exposure increase from CL/F reduction: ~1.1 fold
[3]; 90th percentile baseline body weight
  Simulated fold change in steady-state maximum concentration and area under the curve: ~0.75
[3]; 90th percentile baseline bone marrow blasts
  Exposure increase from CL/F reduction: ~1.1 fold
[3]; strong CYP3A inhibitors
  Increase in area under the curve: ~1.4 fold
Ketoconazole
  Decrease in CL/F with ketoconazole: 58%
[4]; 5-600 mg QD, single and multiple daily dosing
  Dose proportionality of plasma exposure: dose‐proportional increase in plasma exposure
[4]; oral, patients
  Maximum tolerated dose (MTD): 400 mg QD
[5]
  Absolute oral bioavailability: 77.12%
[6]; 100 mg dose
  Radiolabeled dose recovered in feces (mean): 41.7%
  Radiolabeled dose recovered in urine (mean): 48.9%
[6]
  Renal contribution to elimination: around 17%
[6]; of the 100 mg dose
  Unchanged glasdegib recovered in feces: 19.5%
  Unchanged glasdegib recovered in urine: 17.2%
[7]
  Plasma exposures with a strong CYP3A inhibitor: increased
[7]; [15]
  Increase in AUC extrapolated to infinity with ketoconazole vs glasdegib alone: 140%
  Increase in maximum plasma concentration with ketoconazole vs glasdegib alone: 40%
[8]
  Effect of high-fat meal or proton pump inhibitors on PK: not affected in a clinically relevant manner
[9]
  Plasma exposures with a strong CYP3A4 inducer: decreased
[10]
  Downregulation of GLI1: robust and consistent

## Cc1c(C(=O)Nc2ccc(N3C[C@@H](C)O[C@@H](C)C3)nc2)cccc1-c1ccc(OC(F)(F)F)cc1 [sonidegib, Sonidegib]
[11]
  Clearance in healthy subjects relative to patients with cancer: 3 fold
